Values after ≈ are worked out from the molar mass of the structure shown. Values belong to the compound of their own block, whether it stands above or below them.
Experiments:
Format in all cases: cell-based
human lymphocytes = assay: Comet assay
Outline: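 Freshly isolated human lymphocytes from fresh blood were exposed to test compound at 40–0.078 μg/mL. Controls were 20% DMSO (positive) and normal saline (negative). Cells in low-melting agarose went onto slides precoated with normal-melting agarose, then cold lysis overnight, alkaline unwinding at pH >13, and electrophoresis for 30 min at 300 mA, 24 V. Slides were neutralised at pH 7.5 and ethidium bromide-stained. Tail length and head diameter were scored by fluorescence microscopy, damage index by formula, reported as mean ± SD of 3–5 experiments.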

MCF-7 cell line = assay: MTT assay, anticancer activity on MCF-7 cell line; details: Homo sapiens, MCF7, 48 h
Vero cell line = assay: MTT assay, cytotoxicity on Vero; details: Chlorocebus sabaeus, 48 h, read-out: IC50 Vero cell line

fragmentation % (human lymphocytes; positive control, 20%): 100%
Structure (SMILES): C[S+](C)[O-] [20% DMSO, Dimethyl sulfoxide]
damage index (human lymphocytes; positive control, 20%): 45 | genetic damage index (human lymphocytes; positive control, 20%): 1.8

IC50 (MCF-7 cell line; read-out: IC50 MCF7 cell line): 11.5 µg/mL (≈ 31.1 µM) | fragmentation % (human lymphocytes; 0.078 μg/mL): 0% | mean tail length n = 25 (human lymphocytes; 0.078 μg/mL): 0.36 ± 0.47 | fragmentation % (human lymphocytes; 0.156 μg/mL): 0% | mean tail length n = 25 (human lymphocytes; 0.156 μg/mL): 0.46 ± 0.38 | fragmentation % (human lymphocytes; 0.3125 μg/mL): 0% | mean tail length n = 25 (human lymphocytes; 0.3125 μg/mL): 0.57 ± 0.22 | fragmentation % (human lymphocytes; 0.625 μg/mL): 0% | mean tail length n = 25 (human lymphocytes; 0.625 μg/mL): 0.54 ± 0.28 | fragmentation % (human lymphocytes; 1.25 μg/mL): 0% | mean tail length n = 25 (human lymphocytes; 1.25 μg/mL): 0.68 ± 0.35 | fragmentation % (human lymphocytes; 2.5 μg/mL): 0% | mean tail length n = 25 (human lymphocytes; 2.5 μg/mL): 0.68 ± 0.74 | fragmentation % (human lymphocytes; 5 μg/mL): 0% | mean tail length n = 25 (human lymphocytes; 5 μg/mL): 1.14 ± 0.72 | fragmentation % (human lymphocytes; 10 μg/mL): 4% | mean tail length n = 25 (human lymphocytes; 10 μg/mL): 1.28 ± 0.28 | fragmentation % (human lymphocytes; 20 μg/mL): 8% | mean tail length n = 25 (human lymphocytes; 20 μg/mL): 1.31 ± 0.74 | fragmentation % (human lymphocytes; 40 μg/mL): 12% | mean tail length n = 25 (human lymphocytes; 40 μg/mL): 1.86 ± 0.73
Structure (SMILES): COc1cc(/C=C/C(=O)CC(=O)/C=C/c2ccc(O)c(OC)c2)ccc1O [curcumin]
inhibition at 40 µg/mL (MCF-7 cell line; read-out: percentage inhibition against MCF7 cell line): 64% | IC50 (Vero cell line): 23.2 µg/mL (≈ 63 µM) | damage index (human lymphocytes; 0.078 μg/mL): 0 | genetic damage index (human lymphocytes; 0.078 μg/mL): 0 | damage index (human lymphocytes; 0.156 μg/mL): 0 | genetic damage index (human lymphocytes; 0.156 μg/mL): 0 | damage index (human lymphocytes; 0.3125 μg/mL): 0 | genetic damage index (human lymphocytes; 0.3125 μg/mL): 0 | damage index (human lymphocytes; 0.625 μg/mL): 0 | genetic damage index (human lymphocytes; 0.625 μg/mL): 0 | damage index (human lymphocytes; 1.25 μg/mL): 0 | genetic damage index (human lymphocytes; 1.25 μg/mL): 0 | damage index (human lymphocytes; 2.5 μg/mL): 0 | genetic damage index (human lymphocytes; 2.5 μg/mL): 0 | damage index (human lymphocytes; 5 μg/mL): 0 | genetic damage index (human lymphocytes; 5 μg/mL): 0 | damage index (human lymphocytes; 10 μg/mL): 1 | genetic damage index (human lymphocytes; 10 μg/mL): 0.04 | damage index (human lymphocytes; 20 μg/mL): 2 | genetic damage index (human lymphocytes; 20 μg/mL): 0.08 | damage index (human lymphocytes; 40 μg/mL): 3 | genetic damage index (human lymphocytes; 40 μg/mL): 0.12
